According to ChEMBL document CHEMBL1134294, “A prodrug form of a Plasmodium falciparum glutathione reductase inhibitor conjugated with a 4-anilinoquinoline” (J Med Chem, 2001):
Activity calls are given as the source filed them. The calls are words filed in the database; no cut-off is given here.

Tests used:
[1] = tested on: Plasmodium falciparum; assay: Effective dose against chloroquine-resistant Plasmodium falciparum FcB1R; assay type: functional
In short: (§1)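 Asynchronous cultures in human erythrocytes (0.5% parasitemia, 1% hematocrit) received serially diluted drug, DMSO ≤0.1%. After 24 h at 37 °C, 0.5 μCi [3H]hypoxanthine was added and incubation continued another 24 h. Growth inhibition was taken versus drug-free control, ED50 read from the concentration–response curve, and reported as mean of ≥3 independent experiments.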

[2] = target: Glutathione reductase (Plasmodium falciparum 3D7) (UniProt O15770); assay: In vitro inhibition of Plasmodium falciparum Glutathione Reductase; Not active; settings: Plasmodium falciparum FcB1
Chain of Glutathione reductase (Plasmodium falciparum 3D7) (O15770 whole entry): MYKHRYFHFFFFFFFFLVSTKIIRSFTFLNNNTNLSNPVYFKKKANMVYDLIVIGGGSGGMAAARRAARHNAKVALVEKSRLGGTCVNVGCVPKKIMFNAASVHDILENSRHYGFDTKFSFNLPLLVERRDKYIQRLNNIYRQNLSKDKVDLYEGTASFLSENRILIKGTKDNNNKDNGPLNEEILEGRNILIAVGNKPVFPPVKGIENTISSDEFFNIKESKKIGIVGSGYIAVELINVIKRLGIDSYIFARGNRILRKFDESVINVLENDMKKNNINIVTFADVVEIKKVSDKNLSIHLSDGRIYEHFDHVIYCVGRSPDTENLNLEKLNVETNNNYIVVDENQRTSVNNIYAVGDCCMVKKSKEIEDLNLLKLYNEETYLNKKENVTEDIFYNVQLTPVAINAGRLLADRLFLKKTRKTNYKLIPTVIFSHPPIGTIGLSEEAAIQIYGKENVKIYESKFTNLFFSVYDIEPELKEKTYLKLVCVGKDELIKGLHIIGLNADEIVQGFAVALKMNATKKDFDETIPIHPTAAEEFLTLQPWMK
In short: (§2)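 Recombinant purified GR (about 5 mU/ml) with 100 μM NADPH in 47 mM potassium phosphate, 200 mM KCl, 1 mM EDTA, pH 6.9, at 25 °C. Enzyme, NADPH and inhibitor are premixed and the reaction is started with 100 μM GSSG. NADPH loss is read at 340 nm. IC50 is taken from increasing inhibitor concentrations in 1% final DMSO, run in duplicate.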

[3] = target: T1, Glutathione reductase, mitochondrial (Homo sapiens) (UniProt P00390); assay: In vitro inhibition of human Glutathione Reductase; Not active; in short: as §2
T1 sequence (whole entry): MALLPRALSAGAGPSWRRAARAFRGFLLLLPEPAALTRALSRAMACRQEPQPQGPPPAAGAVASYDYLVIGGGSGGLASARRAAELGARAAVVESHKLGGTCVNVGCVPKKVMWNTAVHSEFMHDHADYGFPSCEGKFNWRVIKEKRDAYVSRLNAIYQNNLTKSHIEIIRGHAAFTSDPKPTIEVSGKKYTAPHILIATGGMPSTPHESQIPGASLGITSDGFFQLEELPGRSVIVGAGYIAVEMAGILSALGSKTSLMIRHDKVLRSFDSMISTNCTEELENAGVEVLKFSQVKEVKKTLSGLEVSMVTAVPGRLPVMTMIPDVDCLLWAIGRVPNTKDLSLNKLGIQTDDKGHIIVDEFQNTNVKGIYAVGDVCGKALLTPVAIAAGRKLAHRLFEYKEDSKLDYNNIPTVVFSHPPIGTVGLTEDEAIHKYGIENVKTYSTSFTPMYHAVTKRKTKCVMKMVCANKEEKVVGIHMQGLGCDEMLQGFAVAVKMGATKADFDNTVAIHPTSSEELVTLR

[4] = Susceptibility of compound to hydrolysis at 37 degrees C at pH 7.4 phosphate buffer; assay type: ADME
In short: (§3)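 Prodrug (100 μM final, from 1 mM stock in 10% aqueous DMSO) is incubated at 37 °C in pH 7.4 phosphate buffer (150 mM NaCl, 4 mM NaH₂PO₄, 25 mM NaHCO₃) or pH 5.0 acetate (150 mM NaCl, 10 mM NaOAc). Half-life of ester disappearance is found by HPLC as the mean of two determinations.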

[5] = Susceptibility of compound to hydrolysis at 37 degrees C at pH 5.0 acetate medium; assay type: ADME; in short: as §3
[6] = target: T1, Glutathione reductase, mitochondrial (Homo sapiens); assay: Competitive inhibition of human Glutathione Reductase
[7] = target: Glutathione reductase (Plasmodium falciparum 3D7) (UniProt O15770); assay: Competitive inhibition of Plasmodium falciparum Glutathione Reductase; settings: Plasmodium falciparum FcB1
[8] = target: Glutathione reductase (Plasmodium falciparum 3D7, UniProt O15770); assay: In vitro inhibition of Plasmodium falciparum Glutathione Reductase; set-up: species or system FcB1; in short: as §2
Chain of Glutathione reductase (O15770 whole entry): as the sequence (O15770 whole entry) above

[9] = target: T2, Glutathione reductase, mitochondrial (Homo sapiens, UniProt P00390); assay: In vitro inhibition of human Glutathione Reductase; in short: as §2
T2 sequence (P00390 whole entry): T1 sequence (whole entry)

[10] = tested on: Plasmodium falciparum; assay: Effect on nucleic acid of chloroquine-resistant Plasmodium falciparum K1 culture after 24 hrs at 500 nM; assay type: functional
In short: (§4)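 Synchronized K1 ring cultures were treated 24 h, then saponin-isolated and freeze-thawed. Extract was diluted in 150 mM KH2PO4, pH 8.0, and nucleic acid and protein were estimated from absorbance at 260 and 280 nm. Protein was also measured by dye-binding assay with BSA standard.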

[11] = tested on: Plasmodium falciparum; assay: In vitro efficacy for chloroquine-sensitive Plasmodium falciparum Thai strain; settings: read-out: ED50 (the source's name)
[12] = target: Glutathione reductase (Plasmodium falciparum K1) (UniProt Q94655); assay: Effect on glutathione reductase activity of chloroquine-resistant Plasmodium falciparum K1 in culture after 24 hrs treatment at 30 nM conc; assay type: functional
Chain of Glutathione reductase (Plasmodium falciparum K1) (Q94655 whole entry): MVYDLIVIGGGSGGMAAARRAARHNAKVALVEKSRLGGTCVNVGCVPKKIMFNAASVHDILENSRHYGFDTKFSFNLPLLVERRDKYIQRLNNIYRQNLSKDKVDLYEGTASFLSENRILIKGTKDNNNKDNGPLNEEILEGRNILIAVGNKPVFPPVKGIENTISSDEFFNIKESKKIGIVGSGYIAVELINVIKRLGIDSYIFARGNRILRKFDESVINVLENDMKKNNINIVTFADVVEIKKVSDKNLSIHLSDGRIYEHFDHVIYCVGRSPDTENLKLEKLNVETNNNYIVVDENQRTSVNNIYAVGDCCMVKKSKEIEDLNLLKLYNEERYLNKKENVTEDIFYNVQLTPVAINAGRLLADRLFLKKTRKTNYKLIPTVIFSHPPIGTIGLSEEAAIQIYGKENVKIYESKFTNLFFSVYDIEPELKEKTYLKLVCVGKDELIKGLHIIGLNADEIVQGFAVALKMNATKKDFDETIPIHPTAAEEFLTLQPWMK
In short: (§5)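 After 24 h exposure of synchronized K1 ring cultures, parasites were saponin-isolated and freeze-thaw extracts prepared. GR activity was assayed at 25 °C with 100 μM NADPH and 100 μM GSSG in 47 mM potassium phosphate, 200 mM KCl, 1 mM EDTA, pH 6.9, following NADPH consumption at 340 nm.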

[13] = tested on: Plasmodium falciparum; assay: Effect on glutathione content of chloroquine-resistant Plasmodium falciparum K1 culture after 24 hrs at 30 nM; assay type: functional
In short: (§6)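 Sorbitol-synchronized K1 rings (5% hematocrit, 3.7% parasitemia) exposed 24 h, then saponin-lysed and freeze-thawed. Extract (40 μL) was deproteinized with 2 volumes of 5% sulfosalicylic acid. Total glutathione was measured by GR-coupled DTNB-GSH recycling against a GSH standard curve. Expressed as nmol/mg protein.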

[14] = tested on: Mus musculus; assay: Percentage of parasitaemia on day 18 in mice infected with Plasmodium berghei (ip, 40 mg/kg); assay type: functional
In short: (§7)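 Female Swiss CD-1 mice (four-week-old, 20–25 g, three per group) are infected ip with about 10⁷ P. berghei ANKA 65 parasitized erythrocytes from a donor. On the day of infection they receive 40 mg/kg orally in 100% DMSO, then daily ip for 4 days. Parasitemia is counted daily. Controls get DMSO only.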

[15] = Susceptibility of compound to hydrolysis at 37 degrees C for RPMI-10% human serum; assay type: ADME; settings: RPMI with 10% human serum
In short: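 Prodrug (100 μM final, from 1 mM stock in 10% aqueous DMSO) is held in RPMI with 10% human serum at 37 °C and sampled from 0 to 77.5 h. Samples are mixed with EtOH plus internal reference, centrifuged, and the supernatant is analysed by HPLC. Half-life of ester disappearance is the mean of two determinations.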

[16] = target: Glutathione reductase (Plasmodium falciparum K1) (UniProt Q94655); assay: Effect on glutathione reductase activity of chloroquine-resistant Plasmodium falciparum K1 in culture after 24 hrs treatment at 150 nM conc; assay type: functional; in short: as §5
[17] = target: T3, Glutathione S-transferase (Plasmodium falciparum) (UniProt Q8ILQ7); assay: Effect on glutathione S-transferase (GST) activity of chloroquine-resistant Plasmodium falciparum K1 in culture after 24 hrs treatment at 150 nM conc; assay type: functional
T3 sequence (whole entry): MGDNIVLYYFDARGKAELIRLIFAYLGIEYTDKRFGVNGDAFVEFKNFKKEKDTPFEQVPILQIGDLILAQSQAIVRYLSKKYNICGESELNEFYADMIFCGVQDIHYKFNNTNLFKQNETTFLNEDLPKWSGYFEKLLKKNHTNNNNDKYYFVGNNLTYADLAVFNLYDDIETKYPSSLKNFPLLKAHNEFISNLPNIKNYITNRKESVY
In short: (§8)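 K1 ring-stage cultures (sorbitol-synchronized, 5% hematocrit, 3.7% parasitemia) treated 24 h. Parasites were released with 0.02% saponin (10 min, 37 °C), freeze-thawed three times and the supernatant assayed. GST activity was read spectrophotometrically at 340 nm with 0.5 mM CDNB and 1 mM GSH in 100 mM potassium phosphate, 1 mM EDTA, pH 6.5. Reported as mU/mg protein.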

[18] = tested on: Plasmodium falciparum; assay: Effect on nucleic acid of chloroquine-resistant Plasmodium falciparum K1 culture after 24 hrs at 30 nM; assay type: functional; in short: as §4
[19] = tested on: Plasmodium falciparum; assay: Effect on glutathione content of chloroquine-resistant Plasmodium falciparum K1 culture after 24 hrs at 150 nM; assay type: functional; in short: as §6
[20] = tested on: Plasmodium falciparum; assay: In vitro efficacy for chloroquine-resistant Plasmodium falciparum FcB1; assay type: functional; settings: read-out: ED50 (the source's name); in short: as §1
[21] = target: T3, Glutathione S-transferase (Plasmodium falciparum); assay: Effect on glutathione S-transferase (GST) activity of chloroquine-resistant Plasmodium falciparum K1 in culture after 24 hrs treatment at 500 nM conc; assay type: functional; in short: as §8
[22] = tested on: Mus musculus; assay: Percentage of parasitaemia on day 11 in mice infected with Plasmodium berghei (ip, 40 mg/kg); assay type: functional; in short: as §7
[23] = tested on: Plasmodium falciparum; assay: In vitro efficacy for chloroquine-resistant Plasmodium falciparum W2; assay type: functional; settings: read-out: ED50 (the source's name); in short: as §1
[24] = target: T3, Glutathione S-transferase (Plasmodium falciparum); assay: Effect on glutathione S-transferase (GST) activity of chloroquine-resistant Plasmodium falciparum K1 in culture after 24 hrs treatment at 30 nM conc; assay type: functional; in short: as §8
[25] = tested on: Plasmodium falciparum; assay: Effect on protein of chloroquine-resistant Plasmodium falciparum K1 culture after 24 hrs at 500 nM; assay type: functional; in short: as §4
[26] = tested on: Mus musculus; assay: Percentage excess MST, when used as the chlorohydrate in mice infected with Plasmodium berghei (i.p., 40 mg/kg); assay type: functional; settings: route intraperitoneal
In short: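 Female Swiss CD-1 mice (four weeks, 20–25 g), three per group, were infected ip with about 10^7 P. berghei ANKA parasitized erythrocytes. Dosing was 40 mg/kg in 100% DMSO, given orally at infection, then ip over the following 4 days. Parasitemia was counted daily. Activity was scored as percentage excess mean survival time over DMSO-treated infected controls.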

[27] = tested on: Plasmodium falciparum; assay: Effect on glutathione reductase activity of chloroquine-resistant Plasmodium falciparum K1 culture after 24 hrs at 500 nM; assay type: functional; in short: as §5
[28] = tested on: Plasmodium falciparum; assay: In vitro efficacy for chloroquine-sensitive Plasmodium falciparum F32; settings: read-out: ED50 (the source's name)
[29] = tested on: Plasmodium falciparum; assay: Effect on nucleic acid of chloroquine-resistant Plasmodium falciparum K1 culture after 24 hrs at 150 nM; assay type: functional; in short: as §4
[30] = tested on: Plasmodium falciparum; assay: Effect on protein of chloroquine-resistant Plasmodium falciparum K1 culture after 24 hrs at 150 nM; assay type: functional; in short: as §4
[31] = tested on: Plasmodium falciparum; assay: In vitro efficacy for chloroquine-sensitive Plasmodium falciparum D6; settings: read-out: ED50 (the source's name)
[32] = tested on: Plasmodium falciparum; assay: Effect on protein of chloroquine-resistant Plasmodium falciparum K1 culture after 24 hrs at 30 nM; assay type: functional; in short: as §4
[33] = tested on: Mus musculus; assay: Percentage of parasitaemia on day 4 in mice infected with Plasmodium berghei (ip, 40 mg/kg); assay type: functional; in short: as §7
[34] = tested on: Plasmodium falciparum; assay: In vitro efficacy for chloroquine-resistant Plasmodium falciparum K1; assay type: functional; settings: read-out: ED50 (the source's name); in short: as §1
[35] = tested on: Plasmodium falciparum; assay: Effect on glutathione content of chloroquine-resistant Plasmodium falciparum K1 culture after 24 hrs at 500 nM; assay type: functional; in short: as §6
[36] = read-out: ED50 (the source's name)

SMILES: CCCC(=O)OCOC(=O)CCCCCC1=C(C)C(=O)c2ccccc2C1=O
- EC50 [1, 36]: 22400 nM
- NA [2]: inactive
- NA [3]: inactive
- half-life [4]: 1 h
- half-life [5]: 0.5 h

SMILES: CC1=C(CCCCC(=O)O)C(=O)c2c(O)cccc2C1=O
- Ki.c [6]: 1100 nM
- EC50 [1, 36]: 7700 nM
- Ki.c [7]: 2400 nM
- IC50 [8]: 2500 nM
- IC50 [9]: 1000 nM

SMILES: CC1=C(CCCCCC(=O)O)C(=O)c2ccccc2C1=O
- Ki.c [6]: 1900 nM
- EC50 [1, 36]: 3500 nM
- Ki.c [7]: 500 nM
- IC50 [8]: 500 nM
- IC50 [9]: 2600 nM

SMILES: CC1=C(CCCCCC(=O)OCc2cc(NC(=O)CN3CCCCC3)cc(Nc3ccnc4cc(Cl)ccc34)c2)C(=O)c2ccccc2C1=O
- Nucleic acids [10]: 81 ng/mg
- EC50 [11]: 36.5 nM
- GR activity [12]: 30 mU mg-1
- Glutathione [13]: 14.8 nM/mg
- Parasitaemia [14]: 48%
- half-life [15]: > 80 h
- GR activity [16]: 8 mU mg-1
- GST activity [17]: 4.3 mU mg-1
- EC50 ([1]; read-out: ED50): 23.1 nM
- Nucleic acids [18]: 89 ng/mg
- Glutathione [19]: <1 nM/mg
- EC50 [20]: 23.1 nM
- GST activity [21]: 9.5 mU mg-1
- Parasitaemia [22]: 9%
- EC50 [23]: 26.4 nM
- GST activity [24]: 3.7 mU mg-1
- Protein [25]: 0.4 mg/mL
- Excess MST [26]: 178%
- GR activity [27]: 6 mU mg-1
- EC50 [28]: 25.8 nM
- Nucleic acids [29]: 79 ng/mg
- Protein [30]: 0.6 mg/mL
- EC50 [31]: 27.7 nM
- half-life [4]: > 80 h
- Protein [32]: 1.1 mg/mL
- half-life [5]: > 80 h
- Parasitaemia [33]: <0.1%
- EC50 [34]: 29.3 nM
- Glutathione [35]: <1 nM/mg
